Reference: ChEMBL document CHEMBL5236549, “Discovery of 2-Sulfinyl-Diazabicyclooctane Derivatives, Potential Oral β-Lactamase Inhibitors for Infections Caused by Serine β-Lactamase-Producing Enterobacterales” (J Med Chem, 2021)
Values after ≈ are worked out from the molar mass of the structure shown. Active and inactive are the calls of the source. No cut-off for these calls is given here.

Tests used:
[1] = Stability of the compound in phosphate buffer at pH 7.0 assessed as parent compound remaining at 40 degreeC measured after 16 hrs; format: physicochemical; conditions: read-out: Stability
How it was run: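 Compound held in pH 7.0 phosphate buffer at 40 °C for 16 h; amount remaining reported as %.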

[2] = Cmax in rat at 5 mg/kg,po by LC/MS/MS analysis; format: ADME, organism-based; design: dose 5 mg/kg, route po; conditions: in vivo
How it was run: (§1)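 Plasma of the parent acid measured by LC/MS/MS (methanol precipitation, positive ESI, external standard); oral values follow prodrug dosing (rat fed, dog and monkey fasted). AUC from 0 h to last time point by linear trapezoid; F from oral AUC versus iv AUC of the parent. N = 2 (rat, dog), N = 3 (monkey, mouse).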

[3] = AUC in rat at 5 mg/kg,po by LC/MS/MS analysis; format: ADME, organism-based; design: dose 5 mg/kg, route po; conditions: in vivo; how it was run: as §1
[4] = Tmax in rat at 5 mg/kg,po by LC/MS/MS analysis; format: ADME, organism-based; conditions: in vivo
[5] = Oral bioavailability in rat at 5 mg/kg by LC/MS/MS analysis; format: ADME, organism-based; conditions: in vivo; how it was run: as §1
[6] = Cmax in dog at 10 mg/kg,po by LC/MS/MS analysis; format: ADME, organism-based, Canis lupus familiaris; design: dose 10 mg/kg, route po; conditions: in vivo; how it was run: as §1
[7] = AUC in dog at 10 mg/kg,po by LC/MS/MS analysis; format: ADME, organism-based, Canis lupus familiaris; design: dose 10 mg/kg, route po; conditions: in vivo; how it was run: as §1
[8] = Tmax in dog at 10 mg/kg,po by LC/MS/MS analysis; format: ADME, organism-based, Canis lupus familiaris; conditions: in vivo
[9] = Oral bioavailability in dog at 10 mg/kg by LC/MS/MS analysis; format: ADME, organism-based, Canis lupus familiaris; conditions: in vivo; how it was run: as §1
[10] = Cmax in monkey at 10 mg/kg,po by LC/MS/MS analysis; format: ADME, organism-based, Macaca mulatta; design: dose 10 mg/kg, route po; conditions: rhesus monkey, in vivo; how it was run: as §1
[11] = AUC in monkey at 10 mg/kg,po by LC/MS/MS analysis; format: ADME, organism-based, Macaca mulatta; design: dose 10 mg/kg, route po; conditions: rhesus monkey, in vivo; how it was run: as §1
[12] = Tmax in monkey at 10 mg/kg,po by LC/MS/MS analysis; format: ADME, organism-based, Macaca mulatta; conditions: rhesus monkey, in vivo
[13] = Oral bioavailability in monkey at 10 mg/kg by LC/MS/MS analysis; format: ADME, organism-based, Macaca mulatta; conditions: rhesus monkey, in vivo; how it was run: as §1
[14] = Cmax in mouse at 10 mg/kg,po by LC/MS/MS analysis; format: ADME, organism-based; design: dose 10 mg/kg, route po; conditions: in vivo; how it was run: as §1
[15] = Cmax in mouse at 30 mg/kg,po by LC/MS/MS analysis; format: ADME, organism-based; design: dose 30 mg/kg, route po; conditions: in vivo; how it was run: as §1
[16] = Cmax in mouse at 100 mg/kg,po by LC/MS/MS analysis; format: ADME, organism-based; design: dose 100 mg/kg, route po; conditions: in vivo; how it was run: as §1
[17] = AUC in mouse at 10 mg/kg,po by LC/MS/MS analysis; format: ADME, organism-based; design: dose 10 mg/kg, route po; conditions: in vivo; how it was run: as §1
[18] = AUC in mouse at 30 mg/kg,po by LC/MS/MS analysis; format: ADME, organism-based; design: dose 30 mg/kg, route po; conditions: in vivo; how it was run: as §1
[19] = AUC in mouse at 100 mg/kg,po by LC/MS/MS analysis; format: ADME, organism-based; design: dose 100 mg/kg, route po; conditions: in vivo; how it was run: as §1
[20] = Oral bioavailability in mouse at 10 mg/kg by LC/MS/MS analysis; format: ADME, organism-based; conditions: in vivo; how it was run: as §1
[21] = Oral bioavailability in mouse at 30 mg/kg by LC/MS/MS analysis; format: ADME, organism-based; conditions: in vivo; how it was run: as §1
[22] = Oral bioavailability in mouse at 100 mg/kg by LC/MS/MS analysis; format: ADME, organism-based; conditions: in vivo; how it was run: as §1
Klebsiella pneumoniae [23] = assay: Antibacterial activity in ICR mouse infected with Klebsiella pneumoniae SR08667 assessed as reduction in bacterial colony forming units at 10 mg/kg,po administered upto 48 hrs after infection in presence of CTB; format: functional
How it was run: (§2)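 Urinary tract infection model in 5-week-old female ICR mice, N = 5 per arm. 1.2 × 10⁶ CFU given transurethrally, urethra tied for 4 h. Oral dosing at 4, 8, 28 and 32 h post-infection in 0.5% methylcellulose: ceftibuten 30 mg/kg alone, ceftibuten 10 mg/kg plus prodrug 3, 10 or 30 mg/kg, or both at 30 mg/kg. Kidneys homogenized at 4 or 48 h and plated on modified Drigalski agar. Read-out is change in log CFU/kidney versus untreated controls at treatment start.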

Klebsiella pneumoniae [24] = assay: Antibacterial activity in ICR mouse infected with Klebsiella pneumoniae SR08667 assessed as reduction in bacterial colony forming units at 30 mg/kg,po administered upto 48 hrs after infection in presence of CTB; format: functional; how it was run: as §2
[25] = Toxicity in rat at 600 mg/kg,po administered for two weeks; format: organism-based; conditions: in vivo
How it was run: (§3)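 Two-week rat toxicology study with daily oral dosing of prodrug; NOAEL and lethal dose established.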

[26] = Toxicity in rat at > 2000 mg/kg,po administered for two weeks; format: organism-based; conditions: in vivo; how it was run: as §3
Escherichia coli [27] = assay: Antibacterial activity against Escherichia coli assessed as inhibition of bacterial growth incubated for 16 to 24 hrs by CLSI based two-fold serial dilution method; format: functional; conditions: time 16-24 hrs
How it was run: (§4)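 CLSI broth microdilution with twofold serial dilutions in cation-adjusted Mueller Hinton broth. Inoculum set from OD625 to about 5 × 10⁴ cfu/well final. Plates incubated at 35 °C for 16−20 h. MIC is the lowest concentration with no growth visible to the unaided eye.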

Escherichia coli [28] = assay: Antibacterial activity against Escherichia coli expressing KPC-2 assessed as inhibition of bacterial growth incubated for 16 to 24 hrs by CLSI based two-fold serial dilution method; format: functional; conditions: time 16-24 hrs; how it was run: as §4
Escherichia coli [29] = assay: Antibacterial activity against Escherichia coli expressing CTX-M-15 assessed as inhibition of bacterial growth incubated for 16 to 24 hrs by CLSI based two-fold serial dilution method; format: functional; conditions: time 16-24 hrs; how it was run: as §4
Escherichia coli [30] = assay: Antibacterial activity against Escherichia coli expressing CMY-2 assessed as inhibition of bacterial growth incubated for 16 to 24 hrs by CLSI based two-fold serial dilution method; format: functional; conditions: time 16-24 hrs; how it was run: as §4
Escherichia coli [31] = assay: Antibacterial activity against Escherichia coli expressing OXA-48 assessed as inhibition of bacterial growth incubated for 16 to 24 hrs by CLSI based two-fold serial dilution method; format: functional; conditions: time 16-24 hrs; how it was run: as §4
Enterobacter cloacae [32] = assay: Antibacterial activity against Enterobacter cloacae SR200030 assessed as inhibition of bacterial growth incubated for 16 to 24 hrs by CLSI based two-fold serial dilution method; format: functional; conditions: time 16-24 hrs
How it was run: (§5)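 CLSI broth microdilution in cation-adjusted Mueller Hinton broth, twofold serial dilutions, about 5 × 10⁴ cfu/well from OD625, 35 °C for 16−20 h. MIC is the lowest concentration with no visible growth.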

Klebsiella pneumoniae [33] = assay: Antibacterial activity against Klebsiella pneumoniae SR100758 assessed as inhibition of bacterial growth incubated for 16 to 24 hrs by CLSI based two-fold serial dilution method; format: functional; conditions: time 16-24 hrs; how it was run: as §5
Klebsiella pneumoniae [34] = assay: Antibacterial activity against Klebsiella pneumoniae SR200263 assessed as inhibition of bacterial growth incubated for 16 to 24 hrs by CLSI based two-fold serial dilution method; format: functional; conditions: time 16-24 hrs; how it was run: as §5
Klebsiella pneumoniae [35] = assay: Antibacterial activity against Klebsiella pneumoniae SR200487 assessed as inhibition of bacterial growth incubated for 16 to 24 hrs by CLSI based two-fold serial dilution method; format: functional; conditions: time 16-24 hrs; how it was run: as §5
Klebsiella pneumoniae [36] = assay: Antibacterial activity in ICR mouse infected with Klebsiella pneumoniae SR08667 assessed as reduction in bacterial colony forming units at 30 mg/kg,po administered upto 48 hrs after infection; format: functional, organism-based; how it was run: as §2
Enterobacter cloacae [37] = assay: Antibacterial activity against Enterobacter cloacae SR36276 assessed as inhibition of bacterial growth incubated for 16 to 20 hrs by CLSI based two-fold serial dilution method
Enterobacter cloacae [38] = assay: Antibacterial activity against Enterobacter cloacae SR100108 assessed as inhibition of bacterial growth incubated for 16 to 20 hrs by CLSI based two-fold serial dilution method
Klebsiella pneumoniae [39] = assay: Antibacterial activity against Klebsiella pneumoniae SR09635 assessed as inhibition of bacterial growth incubated for 16 to 20 hrs by CLSI based two-fold serial dilution method
Klebsiella pneumoniae [40] = assay: Antibacterial activity against Klebsiella pneumoniae SR09603 assessed as inhibition of bacterial growth incubated for 16 to 20 hrs by CLSI based two-fold serial dilution method
Klebsiella pneumoniae [41] = assay: Antibacterial activity against Klebsiella pneumoniae SR201325 assessed as inhibition of bacterial growth incubated for 16 to 20 hrs by CLSI based two-fold serial dilution method

SMILES: C[S@@+]([O-])[C@@H]1CC[C@@H]2CN1C(=O)N2O[C@H](F)C(=O)OC1CCCCC1
- remaining at 16 h [1]: 56%
- Cmax [2]: 620 ng/mL
- AUC [3]: 1170 ng·h/mL
- Tmax [4]: 0.5 h
- bioavailability [5]: 37.8%
- Cmax [6]: 15800 ng/mL
- AUC [7]: 41200 ng·h/mL
- Tmax [8]: 1 h
- bioavailability [9]: 106%
- Cmax [10]: 7940 ng/mL
- AUC [11]: 15200 ng·h/mL
- Tmax [12]: 1 h
- bioavailability [13]: 54.8%
- Cmax [14]: 5600 ng/mL
- Cmax [15]: 21400 ng/mL
- Cmax [16]: 52000 ng/mL
- AUC [17]: 3900 ng·h/mL
- AUC [18]: 18100 ng·h/mL
- AUC [19]: 50200 ng·h/mL
- bioavailability [20]: 80%
- bioavailability [21]: 122%
- bioavailability [22]: 102%
- Activity (Klebsiella pneumoniae [23]): >0.5 log10CFU
- Activity (Klebsiella pneumoniae [24]): >1 log10CFU
- Activity [25]: Non-Toxic
- Activity [26]: Non-Toxic

SMILES: Nc1nc(/C(=C/CC(=O)O)C(=O)N[C@@H]2C(=O)N3C(C(=O)O)=CCS[C@H]23)cs1 [CEFTIBUTEN]
- MIC (Escherichia coli [27]): > 32 µg/mL
- MIC (Escherichia coli [28]): 16 µg/mL (≈ 39 µM)
- MIC (Escherichia coli [29]): 32 µg/mL (≈ 78 µM)
- MIC (Escherichia coli [30]): > 32 µg/mL
- MIC (Escherichia coli [31]): > 32 µg/mL
- MIC (Enterobacter cloacae [32]): > 32 µg/mL
- MIC (Klebsiella pneumoniae [33]): > 32 µg/mL
- MIC (Klebsiella pneumoniae [34]): > 32 µg/mL
- MIC (Klebsiella pneumoniae [35]): > 32 µg/mL
- Activity (Klebsiella pneumoniae [36]): inactive
- MIC (Enterobacter cloacae [37]): > 32 µg/mL
- MIC (Enterobacter cloacae [38]): > 32 µg/mL
- MIC (Klebsiella pneumoniae [39]): > 32 µg/mL
- MIC (Klebsiella pneumoniae [40]): > 32 µg/mL
- MIC (Klebsiella pneumoniae [41]): > 32 µg/mL
